Reference: article PMC5621377 (Clinical cancer research : an official journal of the …, 2016)

System: patients with Rb+ advanced solid tumors or lymphomas
Experiment: Safety assessments, adverse events
Format: in vivo, human
Outline: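 Oral test compound given daily 3-weeks-on/1-week-off in 28-day cycles, with doses escalated by a Bayesian logistic regression model with overdose control. Safety assessments, including ECGs, were done at baseline and at regular intervals. AEs were graded by CTCAE v4.0 and classed as suspected related to treatment. All patients dosed at least once were included; summaries were descriptive per dose level.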

[1] = 50 mg 3-weeks-on/1-week-off, n = 4
[2] = 70 mg 3-weeks-on/1-week-off, n = 2
[3] = 140 mg 3-weeks-on/1-week-off, n = 4
[4] = 260 mg 3-weeks-on/1-week-off, n = 4
[5] = 280 mg 3-weeks-on/1-week-off, n = 4
[6] = 350 mg 3-weeks-on/1-week-off, n = 5
[7] = 400 mg 3-weeks-on/1-week-off, n = 5

CN(C)C(=O)c1cc2cnc(Nc3ccc(N4CCNCC4)cn3)nc2n1C1CCCC1 [ribociclib]
Anemia, Grade 3/4, AE suspected related to study treatment [1]: 0 n (%) | Anemia, Grade All, AE suspected related to study treatment [1]: 0 n (%) | Appetite decreased, Grade 3/4, AE suspected related to study treatment [1]: 0 n (%) | Appetite decreased, Grade All, AE suspected related to study treatment [1]: 0 n (%) | Blood creatinine increased, Grade 3/4, AE suspected related to study treatment [1]: 0 n (%) | Blood creatinine increased, Grade All, AE suspected related to study treatment [1]: 0 n (%) | Diarrhea, Grade 3/4, AE suspected related to study treatment [1]: 0 n (%) | Diarrhea, Grade All, AE suspected related to study treatment [1]: 0 n (%) | Fatigue, Grade 3/4, AE suspected related to study treatment [1]: 0 n (%) | Fatigue, Grade All, AE suspected related to study treatment [1]: 2 (50) n (%) | Leukopenia, Grade 3/4, AE suspected related to study treatment [1]: 0 n (%) | Leukopenia, Grade All, AE suspected related to study treatment [1]: 0 n (%) | Lymphopenia, Grade 3/4, AE suspected related to study treatment [1]: 0 n (%) | Lymphopenia, Grade All, AE suspected related to study treatment [1]: 0 n (%) | Nausea, Grade 3/4, AE suspected related to study treatment [1]: 0 n (%) | Nausea, Grade All, AE suspected related to study treatment [1]: 0 n (%) | Neutropenia, Grade 3/4, AE suspected related to study treatment [1]: 0 n (%) | Neutropenia, Grade All, AE suspected related to study treatment [1]: 0 n (%) | Thrombocytopenia, Grade 3/4, AE suspected related to study treatment [1]: 0 n (%) | Thrombocytopenia, Grade All, AE suspected related to study treatment [1]: 0 n (%) | Vomiting, Grade 3/4, AE suspected related to study treatment [1]: 0 n (%) | Vomiting, Grade All, AE suspected related to study treatment [1]: 0 n (%) | Anemia, Grade 3/4, AE suspected related to study treatment [2]: 0 n (%) | Anemia, Grade All, AE suspected related to study treatment [2]: 0 n (%) | Appetite decreased, Grade 3/4, AE suspected related to study treatment [2]: 0 n (%) | Appetite decreased, Grade All, AE suspected related to study treatment [2]: 0 n (%) | Blood creatinine increased, Grade 3/4, AE suspected related to study treatment [2]: 0 n (%) | Blood creatinine increased, Grade All, AE suspected related to study treatment [2]: 0 n (%) | Diarrhea, Grade 3/4, AE suspected related to study treatment [2]: 0 n (%) | Diarrhea, Grade All, AE suspected related to study treatment [2]: 0 n (%) | Fatigue, Grade 3/4, AE suspected related to study treatment [2]: 0 n (%) | Fatigue, Grade All, AE suspected related to study treatment [2]: 2 (100) n (%) | Leukopenia, Grade 3/4, AE suspected related to study treatment [2]: 0 n (%) | Leukopenia, Grade All, AE suspected related to study treatment [2]: 0 n (%) | Lymphopenia, Grade 3/4, AE suspected related to study treatment [2]: 0 n (%) | Lymphopenia, Grade All, AE suspected related to study treatment [2]: 0 n (%) | Nausea, Grade 3/4, AE suspected related to study treatment [2]: 0 n (%) | Nausea, Grade All, AE suspected related to study treatment [2]: 1 (50) n (%) | Neutropenia, Grade 3/4, AE suspected related to study treatment [2]: 0 n (%) | Neutropenia, Grade All, AE suspected related to study treatment [2]: 0 n (%) | Thrombocytopenia, Grade 3/4, AE suspected related to study treatment [2]: 0 n (%) | Thrombocytopenia, Grade All, AE suspected related to study treatment [2]: 0 n (%) | Vomiting, Grade 3/4, AE suspected related to study treatment [2]: 0 n (%) | Vomiting, Grade All, AE suspected related to study treatment [2]: 1 (50) n (%) | Anemia, Grade 3/4, AE suspected related to study treatment [3]: 0 n (%) | Anemia, Grade All, AE suspected related to study treatment [3]: 0 n (%) | Appetite decreased, Grade 3/4, AE suspected related to study treatment [3]: 0 n (%) | Appetite decreased, Grade All, AE suspected related to study treatment [3]: 1 (25) n (%) | Blood creatinine increased, Grade 3/4, AE suspected related to study treatment [3]: 0 n (%) | Blood creatinine increased, Grade All, AE suspected related to study treatment [3]: 0 n (%) | Diarrhea, Grade 3/4, AE suspected related to study treatment [3]: 0 n (%) | Diarrhea, Grade All, AE suspected related to study treatment [3]: 0 n (%) | Fatigue, Grade 3/4, AE suspected related to study treatment [3]: 0 n (%) | Fatigue, Grade All, AE suspected related to study treatment [3]: 3 (75) n (%) | Leukopenia, Grade 3/4, AE suspected related to study treatment [3]: 0 n (%) | Leukopenia, Grade All, AE suspected related to study treatment [3]: 0 n (%) | Lymphopenia, Grade 3/4, AE suspected related to study treatment [3]: 0 n (%) | Lymphopenia, Grade All, AE suspected related to study treatment [3]: 0 n (%) | Nausea, Grade 3/4, AE suspected related to study treatment [3]: 0 n (%) | Nausea, Grade All, AE suspected related to study treatment [3]: 0 n (%) | Neutropenia, Grade 3/4, AE suspected related to study treatment [3]: 0 n (%) | Neutropenia, Grade All, AE suspected related to study treatment [3]: 0 n (%) | Thrombocytopenia, Grade 3/4, AE suspected related to study treatment [3]: 0 n (%) | Thrombocytopenia, Grade All, AE suspected related to study treatment [3]: 0 n (%) | Vomiting, Grade 3/4, AE suspected related to study treatment [3]: 0 n (%) | Vomiting, Grade All, AE suspected related to study treatment [3]: 0 n (%) | Anemia, Grade 3/4, AE suspected related to study treatment [4]: 0 n (%) | Anemia, Grade All, AE suspected related to study treatment [4]: 0 n (%) | Appetite decreased, Grade 3/4, AE suspected related to study treatment [4]: 0 n (%) | Appetite decreased, Grade All, AE suspected related to study treatment [4]: 0 n (%) | Blood creatinine increased, Grade 3/4, AE suspected related to study treatment [4]: 0 n (%) | Blood creatinine increased, Grade All, AE suspected related to study treatment [4]: 0 n (%) | Diarrhea, Grade 3/4, AE suspected related to study treatment [4]: 0 n (%) | Diarrhea, Grade All, AE suspected related to study treatment [4]: 0 n (%) | Fatigue, Grade 3/4, AE suspected related to study treatment [4]: 0 n (%) | Fatigue, Grade All, AE suspected related to study treatment [4]: 4 (100) n (%) | Leukopenia, Grade 3/4, AE suspected related to study treatment [4]: 0 n (%) | Leukopenia, Grade All, AE suspected related to study treatment [4]: 1 (25) n (%) | Lymphopenia, Grade 3/4, AE suspected related to study treatment [4]: 0 n (%) | Lymphopenia, Grade All, AE suspected related to study treatment [4]: 2 (50) n (%) | Nausea, Grade 3/4, AE suspected related to study treatment [4]: 0 n (%) | Nausea, Grade All, AE suspected related to study treatment [4]: 0 n (%) | Neutropenia, Grade 3/4, AE suspected related to study treatment [4]: 0 n (%) | Neutropenia, Grade All, AE suspected related to study treatment [4]: 0 n (%) | Thrombocytopenia, Grade 3/4, AE suspected related to study treatment [4]: 0 n (%) | Thrombocytopenia, Grade All, AE suspected related to study treatment [4]: 0 n (%) | Vomiting, Grade 3/4, AE suspected related to study treatment [4]: 0 n (%) | Vomiting, Grade All, AE suspected related to study treatment [4]: 0 n (%) | Anemia, Grade 3/4, AE suspected related to study treatment [5]: 0 n (%) | Anemia, Grade All, AE suspected related to study treatment [5]: 0 n (%) | Appetite decreased, Grade 3/4, AE suspected related to study treatment [5]: 0 n (%) | Appetite decreased, Grade All, AE suspected related to study treatment [5]: 2 (50) n (%) | Blood creatinine increased, Grade 3/4, AE suspected related to study treatment [5]: 0 n (%) | Blood creatinine increased, Grade All, AE suspected related to study treatment [5]: 0 n (%) | Diarrhea, Grade 3/4, AE suspected related to study treatment [5]: 0 n (%) | Diarrhea, Grade All, AE suspected related to study treatment [5]: 1 (25) n (%) | Fatigue, Grade 3/4, AE suspected related to study treatment [5]: 0 n (%) | Fatigue, Grade All, AE suspected related to study treatment [5]: 1 (25) n (%) | Leukopenia, Grade 3/4, AE suspected related to study treatment [5]: 0 n (%) | Leukopenia, Grade All, AE suspected related to study treatment [5]: 1 (25) n (%) | Lymphopenia, Grade 3/4, AE suspected related to study treatment [5]: 1 (25) n (%) | Lymphopenia, Grade All, AE suspected related to study treatment [5]: 1 (25) n (%) | Nausea, Grade 3/4, AE suspected related to study treatment [5]: 0 n (%) | Nausea, Grade All, AE suspected related to study treatment [5]: 2 (50) n (%) | Neutropenia, Grade 3/4, AE suspected related to study treatment [5]: 0 n (%) | Neutropenia, Grade All, AE suspected related to study treatment [5]: 1 (25) n (%) | Thrombocytopenia, Grade 3/4, AE suspected related to study treatment [5]: 0 n (%) | Thrombocytopenia, Grade All, AE suspected related to study treatment [5]: 1 (25) n (%) | Vomiting, Grade 3/4, AE suspected related to study treatment [5]: 0 n (%) | Vomiting, Grade All, AE suspected related to study treatment [5]: 0 n (%) | Anemia, Grade 3/4, AE suspected related to study treatment [6]: 0 n (%) | Anemia, Grade All, AE suspected related to study treatment [6]: 2 (40) n (%) | Appetite decreased, Grade 3/4, AE suspected related to study treatment [6]: 0 n (%) | Appetite decreased, Grade All, AE suspected related to study treatment [6]: 1 (20) n (%) | Blood creatinine increased, Grade 3/4, AE suspected related to study treatment [6]: 0 n (%) | Blood creatinine increased, Grade All, AE suspected related to study treatment [6]: 3 (60) n (%) | Diarrhea, Grade 3/4, AE suspected related to study treatment [6]: 0 n (%) | Diarrhea, Grade All, AE suspected related to study treatment [6]: 1 (20) n (%) | Fatigue, Grade 3/4, AE suspected related to study treatment [6]: 0 n (%) | Fatigue, Grade All, AE suspected related to study treatment [6]: 1 (20) n (%) | Leukopenia, Grade 3/4, AE suspected related to study treatment [6]: 0 n (%) | Leukopenia, Grade All, AE suspected related to study treatment [6]: 2 (40) n (%) | Lymphopenia, Grade 3/4, AE suspected related to study treatment [6]: 1 (20) n (%) | Lymphopenia, Grade All, AE suspected related to study treatment [6]: 1 (20) n (%) | Nausea, Grade 3/4, AE suspected related to study treatment [6]: 0 n (%) | Nausea, Grade All, AE suspected related to study treatment [6]: 2 (40) n (%) | Neutropenia, Grade 3/4, AE suspected related to study treatment [6]: 0 n (%) | Neutropenia, Grade All, AE suspected related to study treatment [6]: 1 (20) n (%) | Thrombocytopenia, Grade 3/4, AE suspected related to study treatment [6]: 0 n (%) | Thrombocytopenia, Grade All, AE suspected related to study treatment [6]: 0 n (%) | Vomiting, Grade 3/4, AE suspected related to study treatment [6]: 0 n (%) | Vomiting, Grade All, AE suspected related to study treatment [6]: 2 (40) n (%) | Anemia, Grade 3/4, AE suspected related to study treatment [7]: 0 n (%) | Anemia, Grade All, AE suspected related to study treatment [7]: 2 (40) n (%) | Appetite decreased, Grade 3/4, AE suspected related to study treatment [7]: 0 n (%) | Appetite decreased, Grade All, AE suspected related to study treatment [7]: 0 n (%) | Blood creatinine increased, Grade 3/4, AE suspected related to study treatment [7]: 0 n (%) | Blood creatinine increased, Grade All, AE suspected related to study treatment [7]: 1 (20) n (%) | Diarrhea, Grade 3/4, AE suspected related to study treatment [7]: 0 n (%) | Diarrhea, Grade All, AE suspected related to study treatment [7]: 0 n (%) | Fatigue, Grade 3/4, AE suspected related to study treatment [7]: 0 n (%) | Fatigue, Grade All, AE suspected related to study treatment [7]: 1 (20) n (%) | Leukopenia, Grade 3/4, AE suspected related to study treatment [7]: 0 n (%) | Leukopenia, Grade All, AE suspected related to study treatment [7]: 1 (20) n (%) | Lymphopenia, Grade 3/4, AE suspected related to study treatment [7]: 0 n (%) | Lymphopenia, Grade All, AE suspected related to study treatment [7]: 0 n (%) | Nausea, Grade 3/4, AE suspected related to study treatment [7]: 0 n (%)
